TRPC6 act: activates the mouse TRPC6 cation channel | Q61143 | HEK293-TRPC6 membrane potential dye fluorescence; stronger effect = higher value | B-score at 10 µM | 310,000 tested, 0.13% active;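 active = B-score of the integrated fluorescence ratio above library mean plus 3 SD, and starting fluorescence ratio within library mean plus 5 SD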;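 note: higher score means more depolarization so channel activation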
TRPC4 agonist: activators of mouse TRPC4 channel; Q9QUQ5; HEK293 TRPC4beta/mu-opioid, Fluo4 calcium fluorescence; stronger effect = higher value; B-score at 10 µM; 310,000 tested, 0.49% active; AID 2237;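 active = B-score above 5 SD of library B-scores, and initial fluorescence ratio not above library mean plus 5 SD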;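 note: positive B-score marks a calcium rise read as TRPC4 activation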
Target sequence (Q9QUQ5 whole entry, looked up): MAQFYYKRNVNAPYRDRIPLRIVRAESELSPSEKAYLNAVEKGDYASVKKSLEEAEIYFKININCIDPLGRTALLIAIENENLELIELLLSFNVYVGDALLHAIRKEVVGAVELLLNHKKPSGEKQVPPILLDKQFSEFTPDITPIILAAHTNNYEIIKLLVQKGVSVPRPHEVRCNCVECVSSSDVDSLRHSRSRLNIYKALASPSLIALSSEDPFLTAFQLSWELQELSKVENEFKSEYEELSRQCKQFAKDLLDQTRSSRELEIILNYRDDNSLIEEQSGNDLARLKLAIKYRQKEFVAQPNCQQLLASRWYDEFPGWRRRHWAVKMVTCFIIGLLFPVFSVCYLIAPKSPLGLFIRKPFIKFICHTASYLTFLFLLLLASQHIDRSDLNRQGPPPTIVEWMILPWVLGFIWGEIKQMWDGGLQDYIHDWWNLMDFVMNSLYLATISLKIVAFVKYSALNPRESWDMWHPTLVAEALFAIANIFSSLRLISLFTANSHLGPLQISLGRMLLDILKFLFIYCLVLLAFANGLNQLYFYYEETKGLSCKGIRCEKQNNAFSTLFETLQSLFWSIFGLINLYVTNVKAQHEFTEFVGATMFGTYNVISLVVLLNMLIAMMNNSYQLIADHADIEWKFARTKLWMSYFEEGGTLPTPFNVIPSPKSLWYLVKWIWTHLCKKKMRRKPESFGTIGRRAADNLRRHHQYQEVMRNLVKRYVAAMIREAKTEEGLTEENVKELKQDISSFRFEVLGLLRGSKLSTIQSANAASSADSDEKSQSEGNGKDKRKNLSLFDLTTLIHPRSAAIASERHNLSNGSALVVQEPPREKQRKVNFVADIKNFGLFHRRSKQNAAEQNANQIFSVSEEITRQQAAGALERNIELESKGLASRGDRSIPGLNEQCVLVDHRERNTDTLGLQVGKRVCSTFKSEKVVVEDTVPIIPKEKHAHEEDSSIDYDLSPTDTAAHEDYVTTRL
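system = HEK293 cells stably co-expressing mouse TRPC4beta and mu-opioid receptor | schedule = Fluo4 dye loading 45 min at room temperature, 110 s recording | measure = B-scored integrated calcium fluorescence ratio | signal = Fluo4 calcium-sensitive dye fluorescence, kinetic, 1 Hz baseline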
TRPC4 inh: TRPC4 (mouse) channel inhibition; HEK293 TRPC4beta/mu-opioid, DAMGO-evoked Fluo4 calcium flux; stronger effect = lower value; B-score at 10 µM; 300,000 tested, 0.39% active; AID 2247;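 active = B-score over 3 SD under the library average, no early fluorescence shift, positive overall ratio signal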
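Material: HEK293 cells with stable TRPC4beta plus mu-opioid receptor expression; probe or stimulus: DAMGO in two steps, submaximal then maximal; technique: Fluo4 calcium fluorescence by kinetic imaging, 5 s 1 Hz baseline; measure: integrated fluorescence ratio relative to baseline, converted to per-well B score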
TRPC6 inh: inhibitors of mouse TRPC6 channel. 310,000 tested, 1.1% active. Q61143. B-score at 10 µM. HEK293-TRPC6, membrane potential dye, ACh-evoked depolarization; stronger effect = lower value;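 active = B-score under library mean minus 3 SD, initial fluorescence not abnormally high, positive integrated signal ratio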;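 note: B-score derived from integrated fluorescence ratio over the kinetic read; more negative B-score means stronger inhibition of depolarization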
TRPC4 potent: TRPC4 (mouse) allosteric potentiation. HEK293 TRPC4beta/mu-opioid, DAMGO EC20, Fluo-4 Ca2+ flux; stronger effect = higher value. B-score at 10 µM. 310,000 tested, 0.42% active;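 active = B-score of calcium response area above 5 SD of library B-scores, with initial fluorescence ratio within 5 SD of library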
Each line names hits and unclear results; the compound was inactive in the other large screens. Only some compounds are listed: those with a hit (about 2.3% of all), similar ones and a draw of the others.

C=CCn1c(=O)c2ccccc2n2c(SCC(C)=O)nnc12	none
COc1ccc(C)cc1N(C(=O)c1snc(C(N)=O)c1N)C(C(=O)NC1CCCC1)c1ccc(F)cc1 (stereo unspecified)	TRPC4 inh -11
O=C1/C(=C/c2cccs2)CCC/C1=C\c1cccs1	none
Cc1ccnc(NC(=O)CNC(=O)c2ccc(Br)o2)c1	none
COc1ccc(C(CNC(=O)c2ccc3c(c2)OCCO3)N(C)C)cc1 (stereo unspecified)	TRPC4 agonist 164
COc1cc(OC)cc(C(=O)NC2CCCN(Cc3ccc(Cl)cc3)C2)c1 (stereo unspecified)	TRPC4 agonist 92
Cc1ccc2[nH]c3c(N4CCc5ccccc5C4)ncnc3c2c1	TRPC4 agonist 76
CC(C)CN1C(=O)C(=O)N(CC(=O)N2CCN(c3ccccc3)CC2)C1=O	none
Cc1cc2cc(CCNC(=O)CCCc3ccccc3)c(=O)[nH]c2cc1C	none
CCCN(CCC)C(=O)c1cc(S(=O)(=O)N2CCCCC2)c[nH]1	none
O=C(CN(C(=O)Cn1nnc(-c2ccc(F)cc2)n1)c1ccc(F)cc1)NC1CCCC1	none
Cc1ccccc1N(C(=O)c1snc(C(N)=O)c1N)C(C(=O)NCC1CCCO1)c1ccc(N(C)C)cc1 (stereo unspecified)	none
Cc1ccc(-c2cn(-c3ccccc3)c(SCC(N)=O)n2)cc1C	TRPC4 potent 21
CCOC(=O)N1CCN(S(=O)(=O)c2ccc(C(=O)NNc3nc4c(C)cccc4s3)cc2)CC1	none
CCOc1ccc(CSC2=NCCN2)cc1[N+](=O)[O-]	TRPC4 potent 11
COc1ccc(OCC(O)CNC2CCCC2)cc1 (stereo unspecified)	none
Cc1ccc(CN2CCC(n3nccc3NC(=O)CCOc3ccccc3)CC2)cc1C	TRPC4 inh -6
Cc1ccc(CN(C(=O)c2cc(=O)c3cc(C)cc(C)c3o2)C2CCS(=O)(=O)C2)cc1 (stereo unspecified)	none
CC(=O)C12CCCCC1CC1[C@@H]3CC(C)C4=CC(=O)CC[C@]4(C)C3CC[C@@]12C (stereo partly specified)	TRPC4 potent 12
CC1CC(C)CN(CCCNC(=O)c2ccc3c(c2)N(Cc2ccccc2)C(=O)c2ccccc2S3=O)C1 (stereo unspecified)	TRPC4 agonist 85
O=C1CC(N2CCN(c3nc4ccccc4s3)CC2)C(=O)N1c1cccc(F)c1 (stereo unspecified)	TRPC4 potent 10
COc1ccccc1CC(=O)N(Cc1ccccc1)c1cccc(C)c1	none
Cc1ccc(-c2c[n+](CC(=O)Nc3c(C)cccc3C)c3n2CCC3)cc1	none
O=C(CN1C(=O)NC2(CCCCCC2)C1=O)c1ccc(Cl)s1	none
CCCn1nc(C(=O)NC2CCCc3ccccc32)c2ccccc2c1=O (stereo unspecified)	TRPC4 potent 23
CNC(=S)N/N=C(\C)c1ccc(C(C)(C)C)cc1	TRPC4 potent 11
COCCNC(=O)C(c1ccc(F)cc1)N(C(=O)CCC(=O)Nc1ccccn1)c1ccc(C)cc1 (stereo unspecified)	none
Cc1cc(Cl)c(OCCCN(C)C)c(Br)c1	none
Cc1ccc(C)c(NS(=O)(=O)c2cc(C(=O)NCc3ccccn3)ccc2Cl)c1	none
O=C(NC1CC1)C1=C[C@H](C2CCCCC2)C[C@H](OCc2ccc(CO)cc2)O1	TRPC4 agonist 249, TRPC4 inh -6
C/C=C/c1ccc(OCC(=O)Nc2cc(S(=O)(=O)N3CCOCC3)ccc2N2CCCC2)c(OC)c1	none
COc1ccc(N2CCN(C(=O)COC(=O)CCc3ccccc3OC)CC2)cc1	none
Cn1cc(C(=O)N2CCN(c3ccccc3)CC2)c(=O)c2cc(S(=O)(=O)N3CCCC3)ccc21	none
COC(=O)/C=C1\SC(=NC(=O)c2cccc(Cl)c2)NC1=O	TRPC4 inh -6
CN(C)C(CNC(=O)c1ccc(S(=O)(=O)N(C)C)cc1)Cc1ccccc1 (stereo unspecified)	TRPC4 agonist 74
CCN(CC)c1nc2c(c(=O)[nH]c(=O)n2C)n1CCOc1ccccc1	none
CCn1cc(CN2CCC(n3nccc3NC(=O)CCCc3ccccc3)CC2)cn1	TRPC4 agonist 43, TRPC4 inh -7
COc1ccccc1C(=O)COC(=O)c1nc(Cl)ccc1Cl	none
Cc1ccc(N(C(=O)c2snc(C(N)=O)c2N)C(C(=O)NCC2CCCO2)c2ccc(C)o2)c(C)c1 (stereo unspecified)	TRPC4 inh -7
COc1cc(C2N(c3ccc(Cl)c(Cl)c3)C(=O)C3CCCN32)cc(OC)c1OC (stereo unspecified)	TRPC4 agonist 81
OCc1nc2c(ccc3ccccc32)[nH]1	none
CC(Oc1ccc(Br)cc1)C(=O)Nc1ccc(S(=O)(=O)N(C)C2CCN(C)CC2)cc1 (stereo unspecified)	TRPC4 agonist 63
CC1=C(C(=O)OCC(C)C)C(c2cccc(F)c2)N2C(=O)C(C)SC2=N1 (stereo unspecified)	none
CN1C2C=C(N(CCc3c[nH]c4ccccc34)C(=O)c3ccc(Cl)cc3)CC1CC2 (stereo unspecified)	TRPC4 agonist 88, TRPC4 inh -6
CC1(C)CC(NC(=O)C2CCC(=O)N(Cc3ccccc3F)C2)CC(C)(C)C1 (stereo unspecified)	none
Cc1cc(C)n(CC(=O)NC2CCCN(Cc3ccc(Cl)cc3)C2)n1 (stereo unspecified)	TRPC4 agonist 50
Cc1ccc(C)c(N2CCN(S(=O)(=O)c3csc(C(N)=O)c3)CC2)c1	none
CC(=O)NNC(=S)NC(=O)C(c1ccccc1)c1ccccc1	none
CN(C)S(=O)(=O)N1CCC(Oc2cccc(C(=O)N3CCSCC3)c2)CC1	none
CC(C)Sc1nc2sc3c(c2c2nnc(SCC(=O)NCc4ccco4)n12)CCCC3	TRPC4 inh -7
CCCCN(CC)CCNC(=O)c1cc2c(=O)[nH]c3ccccc3c2s1	TRPC4 agonist 48
C=CCNC(=S)Nc1c(N)n(C)c(=O)n(C)c1=O	none
CC1(C)COCN1S(=O)(=O)c1ccc(C(=O)Nc2nnc(-c3ccc(Cl)s3)o2)cc1	TRPC4 agonist 111, TRPC4 inh -5
COc1ccc(Cc2nc3ccc(C(=O)NC(C)Cc4ncccc4C)cc3o2)cc1OC (stereo unspecified)	none
C#CCNC(=O)C1=C[C@H](C2CCCCC2)C[C@H](OCc2ccc(CO)cc2)O1	TRPC4 agonist 57
COCCNc1nc(-c2ccccc2)nc2ccccc12	TRPC4 inh -5
CC1CCc2c(sc3ncnc(SCC(=O)Nc4ccc(C(=O)O)cc4)c23)C1 (stereo unspecified)	TRPC4 inh -6
CCOc1ccc(C(C(=O)NCC2CCCO2)N(Cc2ccccc2)C(=O)c2snc(C(N)=O)c2N)cc1 (stereo unspecified)	none
COc1ccc(CCN2C(=S)N(C)C(=O)C2CC(=O)Nc2ccc(F)cc2)cc1 (stereo unspecified)	TRPC4 agonist 120
Cc1ccc(-c2csc(N(CCCN(C)C)C(=O)c3ccco3)n2)cc1	TRPC4 inh -6
O=[N+]([O-])c1cc(/C=N/O)ccc1N1CCCC1	none
O=c1c2c3c(sc2nc(NCCO)n1-c1ccccc1)CCCC3	none
